697 NFkB inh: lowers PMA/ionomycin-induced NF-kB signal in 697 B cells. 697 B-cell NF-kB luciferase reporter, 16 h. inhibition, % at 4 µM. 0.33% of 330,000 active; in the data active = inhibition above about 35%
Jurkat NFkB inh: lowers PMA/ionomycin-induced NF-kB signal in Jurkat cells. inhibition, % at 4 µM. PMA/ionomycin-induced NF-kB luciferase reporter, luminescence. 0.53% of 330,000 active; in the data active = inhibition above about 50%
aSyn 5UTR inh: MLPCN primary screen, SNCA 5' untranslated region | alpha-synuclein 5'UTR reporter, inhibitor activity | 0.82% of 300,000 active | inhibition, % (tested at 7.5 µM); in the data active = inhibition above about 60%; inconclusive = no clear call, values can overlap the other calls;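 note: H4 neuroglioblastoma cells stably carrying SNCA 5'UTR luciferase fusion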
IMP-1 inh: inhibitors of Pseudomonas aeruginosa IMP-1 metallo-beta-lactamase | purified IMP-1, nitrocefin hydrolysis, epi-absorbance fluorescence | inhibition, % at 5.6 µM | 0.45% of 290,000 active;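 active = inhibition above the mean plus 3 SD of all compounds in the same screening run, cut at about 4.5% in these data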
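System: purified IMP-1; amount: IMP-1 0.2 nM before substrate addition; compound: single dose, 5.6 µM; times: 25 °C, 15 min preincubation, 25 min reaction; signal: Epi-absorbance via hydrolysed-nitrocefin quenching of white-plate fluorescence, 480/530 nm, EDTA stop; benchmarks: DMSO with and without IMP-1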
VIM-2 inh: inhibitors of Pseudomonas aeruginosa VIM-2 metallo-beta-lactamase. 0.89% of 290,000 active. purified VIM-2, nitrocefin hydrolysis, epi-absorbance fluorescence. inhibition, % at 5.6 µM;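 active = inhibition above the mean of all tested compounds plus 3 SD, cutoff set per screening run, cut at about 7.5% in these data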;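 note: red hydrolysis product quenches plate fluorescence so inhibitors raise well fluorescence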
Mdm2 MdmX PPI: human Mdm2/MdmX binding inhibition. SaOS-2 split-luciferase Mdm2/MdmX complementation, luminescence. AID 485346. inhibition, % at 8 µM. 3% of 330,000 active. O15151+Q00987;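 active = inhibition of at least 50% at 8 µM in the primary screen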
VIM-2 inh confirm: VIM-2 inhibition, confirmation assay | shares compounds with IMP-1 inh | purified VIM-2 enzyme, nitrocefin absorbance | inhibition, % at 5.6 µM | 73% of 200 active; in the data active = inhibition above about 8%
TEM-1 inh 2: blocks E. coli TEM-1 beta-lactamase, VIM-2 IMP-1 counter-screen | shares compounds with IMP-1 inh | nitrocefin absorbance inhibition | inhibition, % at 5.6 µM | 50% of 200 active | AID 2184; in the data active = inhibition above about 0.66%
Target sequence (P62593 whole entry, looked up): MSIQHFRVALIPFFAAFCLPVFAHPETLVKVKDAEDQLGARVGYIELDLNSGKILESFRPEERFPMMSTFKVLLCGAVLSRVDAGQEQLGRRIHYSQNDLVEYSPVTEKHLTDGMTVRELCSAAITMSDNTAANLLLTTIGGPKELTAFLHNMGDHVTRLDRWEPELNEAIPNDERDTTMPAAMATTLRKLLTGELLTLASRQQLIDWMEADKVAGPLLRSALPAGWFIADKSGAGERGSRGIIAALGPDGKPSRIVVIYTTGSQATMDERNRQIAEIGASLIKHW
IMP-1 inh conf: confirmation of P. aeruginosa IMP-1 metallo-beta-lactamase inhibitors. inhibition, % at 5.6 µM. 60% of 200 active. purified IMP-1 enzyme, absorbance substrate hydrolysis. shares compounds with IMP-1 inh. AID 2189; in the data active = inhibition above about 4.9%
Jurkat NFkB conf: inhibitors of the PMA/ionomycin-induced NF-kB reporter in Jurkat cells, retest; AID 435020; 27% of 2,700 active; inhibition, % at 4 µM; Jurkat NF-kB luciferase, 16 h; shares compounds with Jurkat NFkB inh;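 active = inhibition reaching about 45% at 4 µM in either replicate, limit read from the data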
Mdm2-MdmX conf: confirmation of human Mdm2/MdmX interaction inhibitors; AID 489028; 55% of 10,000 active; Mdm2-MdmX binding, luminescent assay; shares compounds with Mdm2 MdmX PPI; inhibition, % at 8 µM; in the data active = inhibition above about 40%
FLuc counter: counter-screen for Mdm2/MdmX inhibitors: full-length luciferase; shares compounds with Mdm2 MdmX PPI; SaOS-2 full-length luciferase counterscreen, luminescence; inhibition, % at 8 µM; 77% of 6,200 active; AID 504607;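 active = mean inhibition at 8 µM reaching about 37%, which flags the compound as non-specific, limit read from the data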;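 note: p53-null SaOS-2 cells with luciferase driven by a doxycycline-inducible promoter; compound on cells about two nights before reading with doxycycline added after day one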
A number is an active result; i = inactive; ? = inconclusive; nt = not tested or not shown. Rows were chosen to be rich in hits. Some 4.7% of all compounds tested hit in one or more screens of this group.

SMILES	697 NFkB inh	Jurkat NFkB inh	aSyn 5UTR inh	IMP-1 inh	VIM-2 inh	Mdm2 MdmX PPI	VIM-2 inh confirm	TEM-1 inh 2	IMP-1 inh conf	others
CN(Cc1ccccc1)S(=O)(=O)c1cccc(C(=O)O)c1	i	i	i	i	i	i	nt	nt	nt
Cn1c(=O)c(NCCO)c2c3c(cccc31)C(=O)c1ccccc1-2	i	i	i	95.7	90.2	i	108.1	157.9	95.2
c1ccc(-c2nc(NCc3ccco3)c3ccccc3n2)nc1	i	i	i	8.8	15	65	13	i	i	Mdm2-MdmX conf=i
Cn1c2ccccc2c(=O)c2c(=O)n(Cc3ccco3)c(-c3ccc(C(C)(C)C)cc3)nc21	i	i	i	i	i	i	nt	nt	nt
N#CC1=C(N)Oc2c(O)cc3ccccc3c2C1c1ccsc1 (stereo unspecified)	i	i	i	4.6	8.1	i	i	i	i
Cc1cc(S(=O)(=O)Nc2ccc3cn[nH]c3c2)c(C)cc1Cl	i	i	i	i	i	i	nt	nt	nt
Cc1ccc(C(=O)NCC(=O)NCC(c2cccs2)N(C)C)cc1C (stereo unspecified)	i	i	nt	nt	nt	i	nt	nt	nt
COc1ccc(-c2cc(C(=O)OCC(=O)Nc3cc(C)on3)c3ccccc3n2)cc1OC	i	i	i	i	i	i	nt	nt	nt
O=C(O)/C=C/C(=O)NCCC(c1ccccc1)c1ccccc1	i	i	i	i	i	i	nt	nt	nt
Cc1ccc2c(c1)C=CC(C#N)N2C(=O)c1ccccc1 (stereo unspecified)	i	55	i	i	i	i	nt	nt	nt	Jurkat NFkB conf=i
Cn1c(C(=O)O)ccc1S(=O)(=O)N1CCCCCC1	i	i	i	i	i	i	nt	nt	nt
COc1ccc2c3c(cccc13)C(=O)CC2	nt	nt	i	16	17	nt	i	1.7	i
COc1ccc(/C=C2\SC(=S)N(CCC(=O)N3CCOCC3)C2=O)cc1	i	i	i	i	i	i	nt	nt	nt
C=CCN(c1ccccc1)S(=O)(=O)c1cccc(C(=O)Nc2cccc(C)n2)c1	i	i	i	nt	nt	i	nt	nt	nt
COc1ccc(C2(C)NC(=O)N(CC(=O)c3cc(C)n(C4CC4)c3C)C2=O)cc1OC (stereo unspecified)	i	i	nt	nt	nt	i	nt	nt	nt
COCCN(C(=O)CSc1nnc(-c2ccc(C)cc2)n1N)c1c(N)n(Cc2ccccc2)c(=O)[nH]c1=O	i	i	i	i	i	i	nt	nt	nt
COc1cc(CC2COC(=O)C2(O)Cc2ccc(O)c(OC)c2)ccc1O (stereo unspecified)	i	i	i	nt	nt	i	nt	nt	nt
Cn1c(=O)c(NCCc2ccccc2)c2c3c(cccc31)C(=O)c1ccccc1-2	i	i	i	36.3	36.6	i	28.4	63.9	23.7
CCN(CC)c1ccc(NC(=O)c2c(C)noc2C)cc1	i	i	i	i	i	i	nt	nt	nt
O=c1ccc2c(-c3ccccc3)c3ccc(O)cc3oc-2c1	i	i	i	84.0	81.3	i	101.0	152.2	96.0
CCN1/C(=C/C=C/c2oc3ccc4ccccc4c3[n+]2CC)Oc2ccc3ccccc3c21	i	92	92	33	13	97	9.9	18	14	Jurkat NFkB conf=i;Mdm2-MdmX conf=99;FLuc counter=i
Cn1ccc(C(=O)OCC(=O)Nc2cccc3ccccc23)n1	i	i	i	i	i	i	nt	nt	nt
COc1ccccc1NC(=O)CCN1C(=O)c2ccccc2C1=O	i	i	i	i	i	i	nt	nt	nt
O=C(NC1CC1)C1CCN(c2ncnc3c2sc2cccc(F)c23)CC1	i	i	i	5.1	14	i	28	i	i
NS(=O)(=O)c1ccc(NC(=O)c2cccc(N3C(=O)c4ccccc4C3=O)c2)cc1	i	i	i	25	9.6	i	i	i	17
SMILES	697 NFkB inh	Jurkat NFkB inh	aSyn 5UTR inh	IMP-1 inh	VIM-2 inh	Mdm2 MdmX PPI	VIM-2 inh confirm	TEM-1 inh 2	IMP-1 inh conf	others
N/C(=N\OC(=O)c1cccc(Br)c1)c1ccccc1	i	i	i	i	i	i	nt	nt	nt
CC(C)N1CCC(=NNc2ccc(S(=O)(=O)N3CCOCC3)cc2[N+](=O)[O-])CC1	i	i	i	i	i	i	nt	nt	nt
CCCCN1/C(=C/c2ccc3ccccc3[n+]2CC)Sc2ccccc21	i	87	80	i	i	77	nt	nt	nt	Jurkat NFkB conf=67;Mdm2-MdmX conf=76;FLuc counter=i
COC(=O)[C@]1(Cc2ccccc2)N[C@H](CN(C)C(=O)c2ccc(F)cc2)[C@@H]2C(=O)N(Cc3ccccc3)C(=O)[C@@H]21	i	i	nt	nt	nt	i	nt	nt	nt
COc1ccccc1C(=O)O/N=C(\N)c1ccc(Cl)cc1	i	i	i	i	i	i	nt	nt	nt
Cc1ccc(CN=C(N)Nc2nc(C)cc(C)n2)cc1	i	73	117	i	i	68	nt	nt	nt	Jurkat NFkB conf=i;Mdm2-MdmX conf=59;FLuc counter=63
CC(C)n1cc(/C=C/c2cc[n+](C)cc2)c2ccccc21	i	i	i	12	18	63	14	6.7	8.4	Mdm2-MdmX conf=i
CCCCNc1c2c3c(cccc3n(C)c1=O)C(=O)c1ccccc1-2	i	i	i	28	23	51	34	53	28	Mdm2-MdmX conf=i
O=[n+]1c2c(n([O-])c3ccccc31)CCCC2	i	i	nt	35	13	i	i	i	i
CSc1ccc(/C=C(\C#N)C(=O)NC2CCCCC2)cc1	i	i	i	i	i	i	nt	nt	nt
O=C(CNC(=S)N(CCCN1CCOCC1)Cc1cccs1)NC1CCCCC1	i	i	i	i	i	i	nt	nt	nt
CCCN(CCC)S(=O)(=O)c1cccc(C(=O)N=c2sccn2C)c1	i	i	i	i	i	i	nt	nt	nt
CCN(CC)c1ccc2cc(C=O)c(=O)oc2c1	i	i	i	15	15	i	16	15	12
O=C(CCCN1C(=O)/C(=C/c2ccccc2)SC1=S)N1CCOCC1	i	i	i	i	i	i	nt	nt	nt
COc1ccc(NC(=O)COc2cc(C)cc(C)c2)cc1S(=O)(=O)N1CCCCC1	i	57	i	nt	nt	62	nt	nt	nt	Jurkat NFkB conf=i;Mdm2-MdmX conf=75;FLuc counter=51
Cc1cccc(NC(=O)c2nc[nH]c2C(=O)N(C)Cc2ccccc2)c1	i	i	nt	nt	nt	i	nt	nt	nt
COc1ccc(OCC(=O)Nc2ccccc2N2CCCCC2)cc1	i	64	i	i	i	61	nt	nt	nt	Jurkat NFkB conf=i;Mdm2-MdmX conf=76;FLuc counter=59
O=P(O)(O)COc1ccccc1P(=O)(c1ccccc1)c1ccccc1	i	i	i	5.3	11.8	i	16.5	i	i
O=C1c2ccc3c4c(ccc(c24)C(=O)N1c1cccc(O)c1)CC3	i	i	i	i	i	i	nt	nt	nt
